The values that follow come from ChEMBL document CHEMBL1133465, “[Pro(3)]Dyn A(1-11)-NH(2): a dynorphin analogue with high selectivity for the kappa opioid receptor” (J Med Chem, 2000).

Test [1] deals with T1, Kappa-type opioid receptor (Homo sapiens, UniProt P41145). Description: Binding affinity towards cloned human Opioid receptor kappa 1 in CHO cell membranes. The test is classed as cell-based.
The target of test [2] is T2, Delta-type opioid receptor (Homo sapiens, UniProt P41143). Briefly: (§1) Binding affinity towards cloned human Opioid receptor delta 1 in CHO cell membranes. It is filed as cell-based. The method in brief:
(§2)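 Membranes from CHO cells stably expressing cloned human µ, δ or κ receptors in 50 mM Tris-HCl pH 7.8 with EGTA, MgCl2 and protease inhibitors. 50-100 µg protein with 1.0 nM [3H]diprenorphine, 60 min at room temperature. Filtered on PEI/BSA-treated GF/B and counted by scintillation. Nonspecific binding with 10 µM naloxone. Four-parameter one-site fit, Ki by Cheng-Prusoff.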

The target in test [3] is Mu-type opioid receptor (Homo sapiens, UniProt P35372). Description: Binding affinity towards cloned human Opioid receptor mu 1 in CHO cell membranes. It is filed as cell-based. The method in brief:
as §2

Test [4] addresses T1, Kappa-type opioid receptor. Briefly: Binding affinity at Opioid receptor kappa 1 by to cloned human opioid receptors expressed in CHO cell membranes. The method in brief: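 Membranes from CHO cells stably expressing cloned human κ receptor; 50-100 µg protein in 50 mM Tris-HCl pH 7.8 with EGTA, MgCl2 and protease inhibitors. […] Nonspecific binding with 10 µM naloxone. Filtration and scintillation counting; Ki by Cheng-Prusoff.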

A short description of test [5]: Antagonist activity determined in the [35S]GTP-gamma-S, binding assay relative to 25 nM [D-Ala3] Dyn A (1-11)-NH2. It is filed as functional.
Test [6] is described as follows: Antagonist activity determined in the [35S]GTP-gamma-S, binding assay relative to 50 nM U50,488. The test is classed as functional. Background: GTPγS resists hydrolysis and so accumulates on activated G proteins.
Test [7] has as its target T1, Kappa-type opioid receptor. Description: Human Opioid receptor kappa 1 mediated stimulation of [35S]- GTPgammaS binding in CHO cells (Agonist potency). It is filed as cell-based. In a few lines:
(§3)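 κ-expressing CHO membranes (50-150 µg) in 50 mM Tris HCl pH 7.8 with 80-100 pM [35S]GTPγS, 30 µM GDP, 100 mM NaCl and 5.0 mM MgCl2, 1 h at 30 °C. Filtered and counted. Agonist concentration series gave EC50 by nonlinear regression. Maximal response at 10 µM expressed relative to U50,488 set as 100%.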

For test [8], the target named is T1, Kappa-type opioid receptor. Briefly: Binding affinity of Opioid receptor kappa 1 to cloned human opioid receptor in CHO cell membrane. The test is classed as cell-based. In a few lines: as §2
Test [9] is filed under the species Cavia porcellus. Description: Tested for agonist or antagonist properties in guinea pig ileum a (GPI) assay. The test is classed as functional, organism-based.
For test [10], the species on record is Cavia porcellus. Briefly: Tested for agonist or antagonist properties in guinea pig ileum by (GPI) assay.
Test [11] is filed under the species Cavia porcellus. Briefly: Antagonist activity determined in the guinea pig assay against U50,488 at 1 uM. The test is classed as functional. The method in brief:
(§4)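 Electrically stimulated guinea pig ileum. Antagonist held at a fixed concentration of 1 µM. IC50 of the reference agonist (U50,488 or [D-Ala3]Dyn A(1-11)-NH2, as the line names) was measured with and without antagonist. Ke was calculated from the shift.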

Test [12] is filed under the species Cavia porcellus. Briefly: Antagonist activity determined in the guinea pig assay against [D-Ala3] Dyn A (1-11)-NH2 at 1 uM. The test is classed as functional. In a few lines: as §4
The target in test [13] is T2, Delta-type opioid receptor. Described as §1. It is filed as cell-based. The method in brief:
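Membranes from CHO cells stably expressing cloned human δ receptor; 50-100 µg protein. […] Nonspecific binding with 10 µM naloxone. Filter-bound counts; Ki via Cheng-Prusoff from a one-site fit.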
This is another data set of the same source.

Test [14] addresses T1, Kappa-type opioid receptor. Description: Human kOpioid receptor kappa 1 mediated stimulation of [35S]- GTPgammaS binding in CHO cells (Agonist potency). It is filed as cell-based. In a few lines: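 Human κ-CHO membranes (50-150 µg) with 80-100 pM [35S]GTPγS, 30 µM GDP and 100 mM NaCl in Tris-HCl pH 7.8; 1 h at 30 °C, then filtration and counting. EC50 from a nonlinear fit of an agonist concentration series. Maximal response at 10 µM expressed relative to U50,488 (100%).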

The species entered for test [15] is Cavia porcellus. Briefly: Tested for antagonist activity in guinea pig ileum by (GPI) assay. It is filed as functional, organism-based. In a few lines: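 Electrically evoked contractions of guinea pig ileum. Ke calculated from IC50 of reference agonist (U50,488 or [D-Ala3]Dyn A(1-11)-NH2), measured with and without a fixed concentration of antagonist.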
Test [16] can be described thus: Tested for maximum agonist response at concentration 10 uM, relative to that with standard agonist U50,488. It is filed as functional. In a few lines: as §3

T2 sequence (P41143 whole entry): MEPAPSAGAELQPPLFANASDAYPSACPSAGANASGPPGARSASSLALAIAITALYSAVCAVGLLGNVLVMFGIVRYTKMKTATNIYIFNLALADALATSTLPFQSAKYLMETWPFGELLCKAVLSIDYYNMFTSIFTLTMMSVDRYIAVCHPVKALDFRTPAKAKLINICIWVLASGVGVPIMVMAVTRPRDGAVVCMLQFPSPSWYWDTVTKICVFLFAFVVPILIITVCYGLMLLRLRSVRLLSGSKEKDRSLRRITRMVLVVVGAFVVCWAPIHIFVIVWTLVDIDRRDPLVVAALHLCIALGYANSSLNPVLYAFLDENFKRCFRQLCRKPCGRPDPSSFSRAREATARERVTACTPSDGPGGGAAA
T1 sequence (P41145 whole entry): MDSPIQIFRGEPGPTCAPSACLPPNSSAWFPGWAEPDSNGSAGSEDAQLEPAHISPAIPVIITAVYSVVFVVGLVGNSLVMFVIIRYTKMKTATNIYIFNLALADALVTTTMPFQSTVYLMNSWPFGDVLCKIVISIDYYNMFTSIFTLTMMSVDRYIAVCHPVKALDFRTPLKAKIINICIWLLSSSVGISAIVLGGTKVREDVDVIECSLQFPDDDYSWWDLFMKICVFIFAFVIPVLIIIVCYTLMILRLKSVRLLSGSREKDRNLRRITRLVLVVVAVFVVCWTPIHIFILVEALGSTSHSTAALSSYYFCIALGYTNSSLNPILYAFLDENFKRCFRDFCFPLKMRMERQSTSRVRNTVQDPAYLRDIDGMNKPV
Sequence of Mu-type opioid receptor (P35372 whole entry): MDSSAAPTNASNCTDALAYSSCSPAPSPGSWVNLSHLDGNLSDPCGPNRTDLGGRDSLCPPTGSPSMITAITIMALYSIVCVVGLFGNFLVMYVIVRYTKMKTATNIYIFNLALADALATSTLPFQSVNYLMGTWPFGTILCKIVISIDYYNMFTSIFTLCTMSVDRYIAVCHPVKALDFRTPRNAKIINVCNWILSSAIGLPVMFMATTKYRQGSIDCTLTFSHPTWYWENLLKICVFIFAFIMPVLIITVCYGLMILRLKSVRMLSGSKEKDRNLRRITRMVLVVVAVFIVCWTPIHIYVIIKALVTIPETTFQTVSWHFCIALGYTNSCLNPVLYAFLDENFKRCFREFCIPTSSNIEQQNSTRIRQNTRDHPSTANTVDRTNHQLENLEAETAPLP

`CC[C@H](C)[C@H](NC(=O)[C@H](CCCN=C(N)N)NC(=O)[C@H](CCCN=C(N)N)NC(=O)[C@H](CC(C)C)NC(=O)[C@H](Cc1ccccc1)NC(=O)[C@@H]1CCCN1C(=O)CNC(=O)[C@@H](N)Cc1ccc(O)cc1)C(=O)N[C@@H](CCCN=C(N)N)C(=O)N1CCC[C@H]1C(=O)N[C@@H](CCCCN)C(N)=O`: the Ki turned out to be 2.7 nM in [1], 8.8 µM in [2], 5700 nM in test [3] and 7.5 nM in test [4]. In addition, the 50% inhibitory concentration (IC50) is 1400 nM in [5] and 380 nM in test [6].
Regarding `CC[C@H](C)[C@H](NC(=O)[C@H](CCCNC(=N)N)NC(=O)[C@H](CCCNC(=N)N)NC(=O)[C@H](CC(C)C)NC(=O)[C@H](Cc1ccccc1)NC(=O)[C@@H](C)NC(=O)CNC(=O)[C@@H](N)Cc1ccc(O)cc1)C(=O)N[C@@H](CCCNC(=N)N)C(=O)N1CCC[C@H]1C(=O)N[C@@H](CCCCN)C(N)=O`, the Ki in test [1] was found to be 0.15 nM; in test [3], 67 nM. The same molecule registered a half-maximal effective concentration (EC50) in test [7] of 6.1 nM.
In the case of `CC[C@@H](C)[C@@H](NC(=O)CNC(=O)[C@@H](N)Cc1ccc(O)cc1)C(=O)N[C@@H](Cc1ccccc1)C(=O)N[C@@H](CC(C)C)C(=O)N[C@@H](CCCN=C(N)N)C(=O)N[C@@H](CCCN=C(N)N)C(=O)N[C@H](C(=O)N[C@@H](CCCN=C(N)N)C(=O)N1CCC[C@H]1C(=O)N[C@@H](CCCCN)C(N)=O)[C@@H](C)CC`, in [8], affinity was put at a Ki of 55 nM.
Take `CCC[C@H](NC(=O)[C@H](Cc1ccccc1)NC(=O)CNC(=O)CNC(=O)[C@H](Cc1ccc(O)cc1)NCc1ccccc1)C(=O)N[C@@H](CCCN=C(N)N)C(=O)N[C@@H](CCCN=C(N)N)C(=O)N[C@H](C(=O)N[C@@H](CCCN=C(N)N)C(=O)N1CCCC1C(=O)N[C@@H](CCCCN)C(N)=O)[C@@H](C)CC` (stereo in doubt): in test [9], the IC50 turned out to be 990 nM.
Consider `CC[C@H](C)[C@H](NC(=O)[C@H](CCCN=C(N)N)NC(=O)[C@H](CCCN=C(N)N)NC(=O)[C@H](CC(C)C)NC(=O)[C@H](Cc1ccccc1)NC(=O)[C@@H](C)NC(=O)CNC(=O)[C@@H](N)Cc1ccc(O)cc1)C(=O)N[C@@H](CCCN=C(N)N)C(=O)N1CCC[C@H]1C(=O)N[C@@H](CCCCN)C(N)=O`, for which the half-inhibitory concentration (IC50) in [10] worked out at 2.38 nM.
For `CC[C@H](C)[C@H](NC(=O)[C@H](CCCNC(=N)N)NC(=O)[C@H](CCCNC(=N)N)NC(=O)[C@H](CC(C)C)NC(=O)[C@H](Cc1ccccc1)NC(=O)CNC(=O)[C@@H]1CCCN1C(=O)[C@@H](N)Cc1ccc(O)cc1)C(=O)N[C@@H](CCCNC(=N)N)C(=O)N1CCC[C@H]1C(=O)N[C@@H](CCCCN)C(N)=O`, the Ki in test [1] came to 94 nM; in [2], 6.8 µM; in [3], 3200 nM. Also, the IC50 in test [6] turned out to be 760 nM.
In the case of `CC[C@H](C)[C@H](NC(=O)[C@H](CCCN=C(N)N)NC(=O)[C@H](CCCN=C(N)N)NC(=O)[C@H](CC(C)C)NC(=O)[C@H](Cc1ccccc1)NC(=O)[C@H]1CCCN1C(=O)CNC(=O)[C@@H](N)Cc1ccc(O)cc1)C(=O)N[C@@H](CCCN=C(N)N)C(=O)N1CCC[C@H]1C(=O)N[C@@H](CCCCN)C(N)=O`, the Ki in [1] is 160 nM; in [2], 7.1 µM; in test [3], 8300 nM. For the same molecule, the 50% inhibitory concentration (IC50) in [6] came out at 2200 nM.
In the case of `Oc1ccc2c3c1O[C@H]1c4[nH]c5c(c4C[C@@]4(O)[C@@H](C2)N(CC2CC2)CC[C@]314)C[C@@]1(O)[C@H]2Cc3ccc(O)c4c3[C@@]1(CCN2CC1CC1)[C@H]5O4` [NORBINALTORPHIMINE], the Ke amounted to 0.357 nM in test [11] and 0.572 nM in [12]. For the same molecule, the figures for the concentration for half-maximal inhibition (IC50) in test [5] and in test [6] were 4.7 nM and 4.6 nM, respectively.
For `CC[C@H](C)[C@H](NC(=O)[C@H](CCCN=C(N)N)NC(=O)[C@H](CCCN=C(N)N)NC(=O)[C@H](CC(C)C)NC(=O)[C@H](Cc1ccccc1)NC(=O)CNC(=O)[C@H]1CCCN1C(=O)[C@@H](N)Cc1ccc(O)cc1)C(=O)N[C@@H](CCCN=C(N)N)C(=O)N1CCC[C@H]1C(=O)N[C@@H](CCCCN)C(N)=O`, the Ki in [1] was found to be 65 nM; in test [2], 3.9 µM; in [3], 1700 nM. In [6], this molecule yielded an IC50 of 940 nM.
With `CC[C@H](C)[C@H](NC(=O)[C@H](CCCN=C(N)N)NC(=O)[C@H](CCCN=C(N)N)NC(=O)[C@H](CC(C)C)NC(=O)[C@H](Cc1ccccc1)NC(=O)CNC(=O)CNC(=O)[C@@H](N)Cc1ccc(O)cc1)C(=O)N[C@@H](CCCN=C(N)N)C(=O)N1CCC[C@H]1C(=O)N[C@@H](CCCCN)C(N)=O`, the Ki came out at 0.074 nM in [1], 2.9 nM in [13] and 7.6 nM in [3]. Also, the 50% effective concentration (EC50) in [14] was 0.74 nM. Moreover, inhibition in [15] was half-maximal at 0.376 nM (IC50). In [16], this molecule returned a Max agonist response of 73%.

The Ki is the dissociation constant of the complex between target and ligand, obtained from inhibition or displacement. A lower Ki goes with tighter binding. One may read the IC50 as the concentration needed to halve the response being measured. The term EC50 denotes the concentration that produces a half-maximal response. A lower EC50 goes with higher potency in that assay.
